This passage reports IC50 and Activity results from ChEMBL document CHEMBL1138901, “Design, synthesis, and biological evaluation of the combinatorial library with a new spirodiketopiperazine scaffold. Discovery of novel potent and selective low-molecular-weight CCR5 antagonists” (J Med Chem, 2006).

In experiment [1] the target is T1, C-C chemokine receptor type 5 (Homo sapiens, UniProt P51681). As to the kind of experiment: Antagonist activity against human recombinant CCR5 expressed in CHO cells assessed as inhibition of human MIP-1-alpha-stimulated calcium mobilization. The class given is functional, cell-based. The method, boiled down: (§1)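 Human chemokine receptor-overexpressing CHO cells were stimulated with the matching human endogenous ligand, and calcium mobilization was read out. Library members were tested at 30 µM. Crude products were dissolved in DMSO as 10 mM stocks and used without further purification.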
A general note: Calcium flux is commonly read through the fluorescence of an indicator in the cells.

Experiment [2] deals with T2, C-C chemokine receptor type 2 (Homo sapiens, UniProt P41597). As to the kind of experiment: Antagonist activity against human recombinant CCR2 expressed in CHO cells assessed as inhibition of human MCP1-stimulated calcium mobilization. In kind it is functional, cell-based. The gist of the method: as §1
The target of experiment [3] is T3, C-X-C chemokine receptor type 4 (Homo sapiens, UniProt P61073). Put plainly: Antagonist activity against human recombinant CXCR4 expressed in CHO cells assessed as inhibition of human SDF1-alpha-stimulated calcium mobilization. The class given is functional, cell-based. The method, boiled down: as §1
The target of experiment [4] is T1, C-C chemokine receptor type 5. As to the kind of experiment: Inhibition of radio-isotope labeled MIP1-alpha binding to human recombinant CCR5.
Experiment [5] concerns the target T2, C-C chemokine receptor type 2. As to the kind of experiment: Inhibition of radio-isotope labeled MCP1 binding to human recombinant CCR2.
The target in experiment [6] is T3, C-X-C chemokine receptor type 4. As to the kind of experiment: Inhibition of radio-isotope labeled SDF1-alpha binding to human recombinant CXCR4.
Experiment [7] concerns Human immunodeficiency virus 1. As to the kind of experiment: Antiviral activity against T cell tropic HIV1 X4. The class given is functional, organism-based.
The target of experiment [8] is C-C chemokine receptor type 4 (Homo sapiens, UniProt P51679). Put plainly: Antagonist activity against human recombinant CCR4 expressed in CHO cells assessed as inhibition of human […]-stimulated calcium mobilization. The class given is functional, cell-based. The method, boiled down: as §1
In experiment [9] the target is Muscarinic acetylcholine receptor M3 (Homo sapiens, UniProt P20309). As to the kind of experiment: Binding affinity to muscarinic M3 receptor.
In experiment [10] the target is Sigma non-opioid intracellular receptor 1 (Homo sapiens, UniProt Q99720). Put plainly: Binding affinity to sigma receptor.

A word on the IC50: it is the point on the concentration scale where inhibition reaches its midpoint.

The source made the active and inactive calls. The calls are words filed in the database; no cut-off is given here. Where only a bound is given, the exact number is not on record here.

T3 sequence (P61073 whole entry): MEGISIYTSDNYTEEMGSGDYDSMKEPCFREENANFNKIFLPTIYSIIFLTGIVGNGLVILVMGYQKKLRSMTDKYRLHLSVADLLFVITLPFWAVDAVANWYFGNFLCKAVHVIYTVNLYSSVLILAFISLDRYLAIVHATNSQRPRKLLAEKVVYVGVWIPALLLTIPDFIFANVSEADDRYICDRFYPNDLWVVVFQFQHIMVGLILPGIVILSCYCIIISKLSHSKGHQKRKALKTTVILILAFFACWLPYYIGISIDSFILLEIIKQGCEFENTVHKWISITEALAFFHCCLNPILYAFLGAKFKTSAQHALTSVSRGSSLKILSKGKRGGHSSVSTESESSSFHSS
T2 sequence (P41597 whole entry): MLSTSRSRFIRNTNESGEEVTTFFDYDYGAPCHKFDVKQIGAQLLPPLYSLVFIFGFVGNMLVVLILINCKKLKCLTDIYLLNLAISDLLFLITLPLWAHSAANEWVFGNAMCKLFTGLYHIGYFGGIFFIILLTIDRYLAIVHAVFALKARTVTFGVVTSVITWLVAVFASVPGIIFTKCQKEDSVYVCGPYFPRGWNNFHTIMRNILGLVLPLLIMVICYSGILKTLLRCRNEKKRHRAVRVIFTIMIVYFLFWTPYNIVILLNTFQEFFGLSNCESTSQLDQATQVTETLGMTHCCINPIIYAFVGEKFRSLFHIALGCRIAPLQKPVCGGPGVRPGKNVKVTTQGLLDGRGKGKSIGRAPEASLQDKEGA
T1 sequence (P51681 whole entry): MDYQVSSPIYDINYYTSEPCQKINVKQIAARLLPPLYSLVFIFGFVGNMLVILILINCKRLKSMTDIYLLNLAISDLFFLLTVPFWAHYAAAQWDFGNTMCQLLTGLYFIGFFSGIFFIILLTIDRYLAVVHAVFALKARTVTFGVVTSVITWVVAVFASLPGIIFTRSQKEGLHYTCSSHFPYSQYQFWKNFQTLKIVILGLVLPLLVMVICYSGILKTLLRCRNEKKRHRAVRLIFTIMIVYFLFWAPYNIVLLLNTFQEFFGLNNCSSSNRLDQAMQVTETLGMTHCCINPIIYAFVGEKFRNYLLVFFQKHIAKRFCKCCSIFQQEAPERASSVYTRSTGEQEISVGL
C-C chemokine receptor type 4, sequence (P51679 whole entry, looked up): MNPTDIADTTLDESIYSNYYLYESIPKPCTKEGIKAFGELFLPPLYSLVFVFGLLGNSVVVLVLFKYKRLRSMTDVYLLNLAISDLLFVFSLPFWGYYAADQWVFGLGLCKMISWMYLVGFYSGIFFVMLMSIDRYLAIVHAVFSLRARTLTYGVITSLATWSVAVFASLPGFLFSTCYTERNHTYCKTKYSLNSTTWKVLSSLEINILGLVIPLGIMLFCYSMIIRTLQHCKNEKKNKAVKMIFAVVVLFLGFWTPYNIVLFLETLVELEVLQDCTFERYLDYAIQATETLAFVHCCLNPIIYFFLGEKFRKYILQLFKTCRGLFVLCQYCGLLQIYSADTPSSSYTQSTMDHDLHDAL
Muscarinic acetylcholine receptor M3, sequence (P20309 whole entry): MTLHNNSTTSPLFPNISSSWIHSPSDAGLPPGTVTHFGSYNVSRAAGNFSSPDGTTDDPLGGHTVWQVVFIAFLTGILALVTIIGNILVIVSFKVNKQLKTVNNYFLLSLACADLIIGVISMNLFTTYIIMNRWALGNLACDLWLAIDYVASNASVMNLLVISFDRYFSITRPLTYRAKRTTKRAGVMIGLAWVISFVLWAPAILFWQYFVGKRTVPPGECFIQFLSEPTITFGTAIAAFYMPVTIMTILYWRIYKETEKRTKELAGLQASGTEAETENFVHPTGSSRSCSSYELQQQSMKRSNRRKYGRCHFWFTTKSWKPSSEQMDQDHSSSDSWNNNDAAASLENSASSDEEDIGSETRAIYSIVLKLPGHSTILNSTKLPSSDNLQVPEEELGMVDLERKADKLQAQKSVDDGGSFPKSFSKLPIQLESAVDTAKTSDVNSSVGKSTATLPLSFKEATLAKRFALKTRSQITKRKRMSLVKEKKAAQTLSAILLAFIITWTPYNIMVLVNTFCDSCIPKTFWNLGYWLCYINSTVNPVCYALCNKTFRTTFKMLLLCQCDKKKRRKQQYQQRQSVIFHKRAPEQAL
Sigma non-opioid intracellular receptor 1, sequence (Q99720 whole entry): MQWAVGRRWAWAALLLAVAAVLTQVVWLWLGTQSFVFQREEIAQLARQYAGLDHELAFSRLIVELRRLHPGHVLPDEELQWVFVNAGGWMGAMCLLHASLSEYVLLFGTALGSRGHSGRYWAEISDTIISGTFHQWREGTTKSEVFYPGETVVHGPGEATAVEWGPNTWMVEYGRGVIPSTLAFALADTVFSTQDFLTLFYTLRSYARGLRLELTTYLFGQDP

As for `CCCCN1C(=O)C(CC2CCCCC2)NC(=O)C12CCN(Cc1ccc(Oc3ccccc3)cc1)CC2` (stereo unspecified), the IC50 in experiment [1] is 0.17 µM; in experiment [2], more than 10 µM; in experiment [3], more than 10 µM; in [4] it was 0.0061 µM; in experiment [5], more than 10 µM; in [6], more than 10 µM. Moreover, the result in experiment [7] was inactive.

With `CCCCN1C(=O)C(CC(C)C)NC(=O)C12CCN(Cc1ccccc1)CC2` (stereo unspecified), the IC50 in [1] is 0.9 µM; in experiment [2], more than 30 µM; in experiment [8], more than 30 µM; in [3] it was more than 30 µM; in [4], 0.56 µM; in experiment [6], more than 10 µM. In experiment [7], the result was inactive.

On to `C=CCOc1ccc(CN2CCC3(CC2)C(=O)NC(CC2CCCCC2)C(=O)N3CCCC)cc1` (stereo unspecified), for which the IC50 in [1] was 0.05 µM; in experiment [2], more than 10 µM; in experiment [3], more than 10 µM; in experiment [4] it was 0.011 µM; in experiment [5], more than 10 µM; in experiment [6], more than 10 µM. Moreover, the result in experiment [7] was inactive.

Consider `CCCCN1C(=O)C(CC2CCCCC2)NC(=O)C12CCN(Cc1ccc3c(c1)OCCO3)CC2` (stereo unspecified), for which the IC50 was 0.02 µM in experiment [1]; more than 10 µM in [2]; more than 10 µM in [3]; 0.0025 µM in [4]; more than 10 µM in experiment [5]; more than 10 µM in experiment [6]. Moreover, the IC50 came out at 2.07 µM in experiment [9] and 0.183 µM in experiment [10]. Further, the outcome in experiment [7] was inactive.

Turning to `CCCCN1C(=O)C(CC(C)C)NC(=O)C12CCN(CCCCCCc1ccccc1)CC2` (stereo unspecified), the IC50 in experiment [1] is 0.27 µM; in experiment [2], more than 10 µM; in experiment [8], more than 10 µM; in experiment [3], 6.7 µM; in [4] it was 0.038 µM; in [5], more than 10 µM. The IC50 in experiment [6] is more than 10 µM. Also, in experiment [7], the result was inactive.

In the case of `CC(C)C[C@@H]1NC(=O)C2(CCN(Cc3ccccc3)CC2)N(Cc2ccccc2)C1=O`, the IC50 was 3.2 µM in experiment [1], more than 30 µM in [2], more than 30 µM in experiment [8] and more than 30 µM in [3]. Further, in [7], the result was inactive.

Consider `CCCCN1C(=O)C(CC2CCCCC2)NC(=O)C12CCN(Cc1ccc(OC)cc1)CC2` (stereo unspecified), for which the IC50 was 0.12 µM in experiment [1]; more than 30 µM in experiment [2]; more than 30 µM in [3]; 0.0045 µM in experiment [4]; more than 30 µM in [5]; more than 30 µM in experiment [6]. Further, the result in experiment [7] was inactive.

Consider `CCCN1C(=O)[C@H](CC(C)C)NC(=O)C12CCN(CCCCCCc1ccccc1)CC2`, for which the IC50 in experiment [1] is 2 µM; in [2], more than 10 µM; in experiment [8] it was more than 10 µM; in experiment [3], more than 10 µM. Moreover, the result in experiment [7] was inactive.

With `CCCN1C(=O)[C@@H](CC2CCCCC2)NC(=O)C12CCN(CCCCCCc1ccccc1)CC2`, the IC50 in [1] is 0.27 µM; in experiment [2], more than 10 µM; in experiment [8], more than 10 µM; in experiment [3], more than 10 µM; in experiment [4], 0.86 µM; in [6], more than 10 µM. In addition, the outcome in experiment [7] was inactive.

Consider `CC(C)C[C@H]1NC(=O)C2(CCN(Cc3ccccc3)CC2)N(Cc2ccccc2)C1=O`, for which the half-maximal inhibitory concentration (IC50) is 7.6 µM in experiment [1], more than 30 µM in experiment [2], more than 30 µM in experiment [8] and more than 30 µM in experiment [3]. Also, the outcome in [7] was inactive.

On to `CCCCN1C(=O)C(CC(C)C)NC(=O)C12CCN(Cc1ccc(Oc3ccccc3)cc1)CC2` (stereo unspecified), for which the IC50 in experiment [1] is 0.12 µM; in [2], more than 10 µM; in experiment [3] it was more than 10 µM; in experiment [4], 0.083 µM; in experiment [5], more than 10 µM; in experiment [6] it was more than 10 µM. Further, in experiment [7], the result was inactive.

On to `CCCN1C(=O)C(CC(C)C)NC(=O)C12CCN(Cc1ccc(Oc3ccccc3)cc1)CC2` (stereo unspecified), for which the IC50 is 0.5 µM in experiment [1]; more than 30 µM in [2]; more than 30 µM in [8]; more than 30 µM in experiment [3]; 0.017 µM in experiment [4]; more than 30 µM in experiment [5]. The IC50 in experiment [6] is more than 30 µM. Besides, the outcome in [7] was inactive.

Take `CCCCN1C(=O)C(CC(C)C)NC(=O)C12CCN(Cc1ccc3c(c1)OCCO3)CC2` (stereo unspecified): the IC50 was 0.17 µM in experiment [1]; more than 10 µM in experiment [2]; more than 10 µM in experiment [3]; 0.02 µM in [4]; more than 10 µM in [5]; more than 10 µM in experiment [6]. The result in experiment [7] was inactive.

For `CCCN1C(=O)[C@@H](CC(C)C)NC(=O)C12CCN(CCCCCCc1ccccc1)CC2`, the IC50 in experiment [1] is 3 µM; in experiment [2], more than 10 µM; in experiment [8], more than 10 µM; in [3] it was more than 10 µM. In addition, in [7], the outcome was inactive.

Regarding `CCCN1C(=O)[C@H](CC2CCCCC2)NC(=O)C12CCN(CCCCCCc1ccccc1)CC2`, the IC50 was 0.3 µM in experiment [1]; more than 10 µM in [2]; more than 10 µM in experiment [8]; more than 10 µM in [3]; 0.61 µM in [4]; more than 10 µM in experiment [6]. For the same compound, the outcome in experiment [7] was inactive.
